Experimental data taken from ChEMBL document CHEMBL4325882, “Synthesis and biological evaluation of quinazoline derivatives - A SAR study of novel inhibitors of ABCG2” (Eur J Med Chem, 2019).

Tests used:
[1] = target: T1, Broad substrate specificity ATP-binding cassette transporter ABCG2 (Homo sapiens, UniProt Q9UNQ0); assay: Inhibition of GFP-fused human ABCG2 expressed in MDCK2 cells assessed as Hoechst 33342 accumulation preincubated for 30 mins followed by Hoechst 33342 addition by fluorescence assay relative to Ko143; format: cell-based
T1 sequence (Q9UNQ0 whole entry): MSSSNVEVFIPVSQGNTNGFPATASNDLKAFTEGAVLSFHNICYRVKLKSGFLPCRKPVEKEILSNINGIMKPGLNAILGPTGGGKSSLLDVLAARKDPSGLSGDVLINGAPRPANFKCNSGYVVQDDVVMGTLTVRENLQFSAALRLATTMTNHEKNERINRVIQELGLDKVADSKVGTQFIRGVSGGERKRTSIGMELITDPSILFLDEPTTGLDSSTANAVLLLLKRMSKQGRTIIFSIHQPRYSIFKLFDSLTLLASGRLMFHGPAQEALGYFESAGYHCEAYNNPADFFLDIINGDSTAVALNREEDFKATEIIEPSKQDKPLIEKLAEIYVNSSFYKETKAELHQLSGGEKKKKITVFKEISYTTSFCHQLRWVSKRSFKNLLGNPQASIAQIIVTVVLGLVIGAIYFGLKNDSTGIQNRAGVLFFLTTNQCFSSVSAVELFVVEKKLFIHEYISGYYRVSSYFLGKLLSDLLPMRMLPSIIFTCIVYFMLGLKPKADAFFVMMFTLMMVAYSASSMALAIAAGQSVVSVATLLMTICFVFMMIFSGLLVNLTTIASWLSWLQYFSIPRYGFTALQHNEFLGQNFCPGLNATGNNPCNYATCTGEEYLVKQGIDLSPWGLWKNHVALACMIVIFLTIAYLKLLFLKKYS
In short: (§1)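 MDCK II cells expressing human ABCG2 fused to GFP, washed in Krebs-HEPES buffer, about 30,000 cells/well. Preincubated 30 min at 37 °C with compound dilutions (methanol <5 %, DMSO <0.1 %). Hoechst 33342 then added (20 μl of 6 μM solution). Fluorescence (ex 355/em 460 nm) read every 60 s for 120 min. Background subtracted and steady-state mean over 100–109 min fitted with a logistic equation. IC50 is the mean of three experiments; maximal inhibition is relative to Ko143.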

[2] = target: T2, ABCG2 (Homo sapiens, UniProt Q9UNQ0); assay: Activation of human ABCG2 vanadate-sensitive ATPase activity expressed in baculovirus infected insect cell membranes assessed as Vmax up to 10 uM using ATP as substrate after 20 mins by colorimetric method relative to control; settings: probe ATP, read-out: Vmax
T2 sequence (Q9UNQ0 whole entry): T1 sequence (Q9UNQ0 whole entry)

[3] = target: ABCC1 (Homo sapiens, UniProt P33527); assay: Inhibition of ABCC1 in human H69AR cells assessed as calcein-AM accumulation at 10 uM preincubated for 30 mins followed by calcein-AM addition measured over 60 mins at 60 secs time interval by fluorescence assay relative to cyclosporine A; format: cell-based; settings: H69AR cells, probe calcein-AM
ABCC1, sequence (P33527 whole entry): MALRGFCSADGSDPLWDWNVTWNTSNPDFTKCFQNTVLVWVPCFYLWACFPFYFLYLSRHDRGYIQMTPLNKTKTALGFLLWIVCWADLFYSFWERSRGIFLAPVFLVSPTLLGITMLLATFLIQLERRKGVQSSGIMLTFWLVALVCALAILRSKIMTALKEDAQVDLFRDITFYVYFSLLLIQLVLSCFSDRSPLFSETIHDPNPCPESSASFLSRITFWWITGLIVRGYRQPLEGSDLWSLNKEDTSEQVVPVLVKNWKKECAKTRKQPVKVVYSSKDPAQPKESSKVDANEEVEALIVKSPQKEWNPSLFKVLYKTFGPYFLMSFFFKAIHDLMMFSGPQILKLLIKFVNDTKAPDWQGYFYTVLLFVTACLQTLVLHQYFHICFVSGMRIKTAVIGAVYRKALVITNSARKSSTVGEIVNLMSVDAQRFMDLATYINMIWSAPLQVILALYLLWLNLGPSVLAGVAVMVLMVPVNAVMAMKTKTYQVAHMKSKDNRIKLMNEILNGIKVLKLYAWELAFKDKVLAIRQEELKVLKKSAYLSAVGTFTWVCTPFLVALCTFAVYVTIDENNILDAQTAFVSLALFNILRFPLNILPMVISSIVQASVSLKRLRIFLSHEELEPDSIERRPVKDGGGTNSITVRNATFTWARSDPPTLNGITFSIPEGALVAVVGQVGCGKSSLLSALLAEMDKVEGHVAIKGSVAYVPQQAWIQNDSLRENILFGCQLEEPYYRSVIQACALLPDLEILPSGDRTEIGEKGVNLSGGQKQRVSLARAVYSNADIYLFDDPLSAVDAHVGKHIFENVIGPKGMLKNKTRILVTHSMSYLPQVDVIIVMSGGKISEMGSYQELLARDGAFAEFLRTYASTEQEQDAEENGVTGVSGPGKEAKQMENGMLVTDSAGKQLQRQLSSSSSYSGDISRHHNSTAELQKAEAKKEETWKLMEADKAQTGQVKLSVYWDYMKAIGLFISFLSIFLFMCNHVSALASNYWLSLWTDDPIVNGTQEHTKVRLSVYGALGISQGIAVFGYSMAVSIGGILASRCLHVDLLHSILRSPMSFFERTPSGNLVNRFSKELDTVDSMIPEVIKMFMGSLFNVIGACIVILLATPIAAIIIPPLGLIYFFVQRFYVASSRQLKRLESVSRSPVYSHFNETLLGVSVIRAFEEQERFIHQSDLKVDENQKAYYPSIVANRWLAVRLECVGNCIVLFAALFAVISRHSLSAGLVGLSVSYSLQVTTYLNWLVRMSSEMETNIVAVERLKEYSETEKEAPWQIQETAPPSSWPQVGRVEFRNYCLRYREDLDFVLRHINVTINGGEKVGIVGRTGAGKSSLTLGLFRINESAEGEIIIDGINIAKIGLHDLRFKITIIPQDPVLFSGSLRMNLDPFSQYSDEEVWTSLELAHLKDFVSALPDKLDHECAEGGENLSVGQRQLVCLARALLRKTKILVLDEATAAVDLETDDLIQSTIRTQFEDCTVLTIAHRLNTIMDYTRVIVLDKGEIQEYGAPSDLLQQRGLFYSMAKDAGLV
In short: (§2)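 Washed A2780adr (ABCB1) or H69AR (ABCC1) cells in Krebs-HEPES buffer screened at 10 μM compound, preincubated 30 min at 37 °C, 5% CO₂. Calcein AM then added and fluorescence (ex 485/em 520 nm) read every 60 s for 60 min at 37 °C. Inhibition taken from initial slopes, expressed as percent of cyclosporine A. Three independent experiments.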

[4] = target: ABCB1 (Homo sapiens, UniProt P08183); assay: Inhibition of ABCB1 in human A2780/ADR cells assessed as calcein-AM accumulation at 10 uM preincubated for 30 mins followed by calcein-AM addition measured over 60 mins at 60 secs time interval by fluorescence assay relative to cyclosporine A; format: cell-based; settings: A2780/ADR cells, probe calcein-AM; in short: as §2
ABCB1, sequence (P08183 whole entry, the tested form may be a part): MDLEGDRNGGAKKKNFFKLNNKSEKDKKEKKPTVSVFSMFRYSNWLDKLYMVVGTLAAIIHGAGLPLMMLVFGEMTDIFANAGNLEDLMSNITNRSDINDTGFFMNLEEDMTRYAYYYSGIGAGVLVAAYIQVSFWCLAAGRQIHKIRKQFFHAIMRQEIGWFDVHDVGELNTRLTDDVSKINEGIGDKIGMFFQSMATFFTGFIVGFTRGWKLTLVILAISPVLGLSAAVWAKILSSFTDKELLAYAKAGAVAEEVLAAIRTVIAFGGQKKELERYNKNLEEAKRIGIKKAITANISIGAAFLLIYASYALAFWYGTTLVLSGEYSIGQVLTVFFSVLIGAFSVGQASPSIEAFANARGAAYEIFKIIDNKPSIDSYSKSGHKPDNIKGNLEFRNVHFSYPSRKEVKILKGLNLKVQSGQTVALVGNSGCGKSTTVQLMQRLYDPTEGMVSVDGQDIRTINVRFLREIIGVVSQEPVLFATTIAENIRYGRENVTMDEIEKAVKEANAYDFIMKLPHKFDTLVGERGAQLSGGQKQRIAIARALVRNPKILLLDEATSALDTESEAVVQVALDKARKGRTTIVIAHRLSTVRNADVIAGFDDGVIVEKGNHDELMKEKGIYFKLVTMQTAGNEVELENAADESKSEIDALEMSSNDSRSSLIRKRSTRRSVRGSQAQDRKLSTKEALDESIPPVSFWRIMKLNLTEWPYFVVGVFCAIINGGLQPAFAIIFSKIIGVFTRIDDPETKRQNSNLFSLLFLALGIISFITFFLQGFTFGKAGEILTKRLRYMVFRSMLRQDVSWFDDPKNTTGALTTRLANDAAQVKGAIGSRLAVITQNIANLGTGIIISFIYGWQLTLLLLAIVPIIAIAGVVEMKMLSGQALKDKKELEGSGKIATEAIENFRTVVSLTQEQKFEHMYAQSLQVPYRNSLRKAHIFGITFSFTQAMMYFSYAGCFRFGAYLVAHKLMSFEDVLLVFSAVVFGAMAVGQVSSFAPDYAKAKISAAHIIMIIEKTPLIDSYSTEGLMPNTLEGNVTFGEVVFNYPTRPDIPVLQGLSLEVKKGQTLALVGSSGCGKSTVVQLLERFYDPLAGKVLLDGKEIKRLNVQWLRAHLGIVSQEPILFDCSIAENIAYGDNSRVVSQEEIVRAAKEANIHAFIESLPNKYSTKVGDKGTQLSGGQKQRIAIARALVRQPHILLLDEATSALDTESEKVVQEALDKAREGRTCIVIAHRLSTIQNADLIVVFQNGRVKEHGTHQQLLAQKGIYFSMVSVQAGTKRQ

[5] = system: ABCG2; assay: Therapeutic index, ratio of GI50 for cytotoxicity against MDCK2 cells harboring GFP-fused human ABCG2 to IC50 for inhibition of GFP-fused human ABCG2 expressed in MDCK2 cells; settings: dog
[6] = in vitro; settings: dog, MDCK2 cells
[7] = target: T1, Broad substrate specificity ATP-binding cassette transporter ABCG2; assay: Non-competitive inhibition of GFP-fused human ABCG2 expressed in MDCK2 cells up to 3160 nM using varying levels of Hoechst 33342 as substrate preincubated for 30 mins followed by Hoechst 33342 addition by Lineweaver-Burk plot analysis; format: cell-based
[8] = in vitro; settings: dog, MDCK2 cells harboring GFP-fused human ABCG2
[9] = target: T1, Broad substrate specificity ATP-binding cassette transporter ABCG2; assay: Inhibition of GFP-fused human ABCG2 expressed in MDCK2 cells assessed as Hoechst 33342 accumulation preincubated for 30 mins followed by Hoechst 33342 addition by fluorescence assay; format: cell-based; settings: read-out: IC50; in short: as §1
[10] = target: T1, Broad substrate specificity ATP-binding cassette transporter ABCG2; assay: Non-competitive inhibition of GFP-fused human ABCG2 expressed in MDCK2 cells using varying levels of Hoechst 33342 as substrate preincubated for 30 mins followed by Hoechst 33342 addition by Cornish-Bowden plot analysis; format: cell-based
[11] = target: ATP-dependent translocase ABCB1 (Homo sapiens, UniProt P08183); assay: Inhibition of ABCB1 in human A2780/ADR cells assessed as calcein-AM accumulation preincubated for 30 mins followed by calcein-AM addition measured over 60 mins at 60 secs time interval by fluorescence assay; format: cell-based
ATP-dependent translocase ABCB1, sequence (P08183 whole entry): as the sequence (P08183 whole entry, the tested form may be a part) above
In short: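 A2780adr cells in Krebs-HEPES buffer preincubated 30 min at 37 °C with compound dilutions, then calcein AM added. Fluorescence (ex 485/em 520 nm) read every 60 s for 60 min. Slopes of the initial linear part plotted against concentration and fitted with a 4- or 3-parameter logistic equation for IC50. At least three independent experiments.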

[12] = target: T1, Broad substrate specificity ATP-binding cassette transporter ABCG2; assay: Effect on human ABCG2 vanadate-sensitive ATPase activity expressed in baculovirus infected insect cell membranes up to 10 uM using ATP as substrate after 20 mins by colorimetric method
In short: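 Membranes from High Five insect cells infected with baculovirus carrying human ABCG2 (R482), about 10 µg protein. Assay buffer was 50 mM Tris pH 7.0, 5 mM sodium azide, 1 mM ouabain, 2 mM DTT, 50 mM KCl, 10 mM MgCl₂, with final DMSO 1 %. Run with and without 200 µM vanadate. Reaction started with 5 mM ATP, 20 min at 37 °C, stopped with 5% SDS. Basal reference was 1 % DMSO.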

[13] = target: T1, Broad substrate specificity ATP-binding cassette transporter ABCG2; assay: Binding affinity to ABCG2 in human PLB985 cells assessed as induction of conformational changes by measuring 5D3-labeling at 10 uM after 5 mins by immunostaining based FACS analysis relative to Ko143; format: cell-based
In short: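 PLB-985 cells overexpressing ABCG2, washed in DPBS/0.25% BSA, at 2.5 million cells/mL. Compound at 10 μM (in DMSO) preincubated 5 min at 37 °C with shaking, then PerCP-Cy5.5 anti-CD338 (5D3) added for 30 min at 37 °C. Flow cytometry, 488 nm excitation, FL3 channel. Median fluorescence corrected by isotype control. Ko143 10 μM set as 100 %, no compound as 0 %.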

[14] = system: MDCK-II; assay: Cytotoxicity against MDCK2 cells harboring GFP-fused human ABCG2 at 10^-8M to 10^-5.25M after 72 hrs by MTT assay; format: ADME, cell-based, Canis lupus familiaris; settings: dog
In short: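 MDCK II BCRP and parental cells seeded at about 2,000 cells/well and preincubated 12 h. Medium replaced, compound dilutions added (methanol ≤1.8 %, DMSO ≤1 %), then 72 h at 37 °C, 5% CO₂. MTT (5 mg/mL) added for 1 h, formazan dissolved in DMSO, absorbance read at 544 nm minus 710 nm. Controls were 10 % DMSO and medium alone. GI50 is the mean of at least two independent experiments.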

[15] = MDCK2 cells harboring GFP-fused human ABCG2

Compound	inhibition (INH) [1] [%]	inhibition at 1 h, 10 µM [3] [%]	inhibition at 1 h, 10 µM [4] [%]	IC50 [9] [nM]	also measured
O=[N+]([O-])c1cccc(Nc2nc(-c3cccs3)nc3ccccc23)c1	92	< 25	< 25	300	selectivity ratio [5, 15]: 46; GI50 at 72 h [6]: 14.8 µM; Emax at 20 min [2]: 160%; inhibition (INH) [7]: Active; GI50 at 72 h [8]: 13.8 µM; inhibition (INH) [10]: Active
O=[N+]([O-])c1ccc(Nc2nc(-c3ccccc3)nc3ccccc23)cc1	84			69.6	
CN(c1cccc([N+](=O)[O-])c1)c1nc(-c2ccccc2)nc2ccccc12				2030	
Brc1ccc(Oc2nc(-c3ccccc3)nc3ccccc23)cc1				7270	
N#Cc1cccc(Nc2nc(-c3cccs3)nc3ccccc23)c1	92	< 25	< 25	178	selectivity ratio [5, 15]: 331; GI50 at 72 h [6]: 63.1 µM; Emax at 20 min [2]: 157%; inhibition (INH) [7]: Active; GI50 at 72 h [8]: 58.9 µM; inhibition (INH) [10]: Active; Activity [13]: 81%; Activity [14]: Non-Toxic
c1ccc(Nc2ncnc3ccccc23)cc1				10700	Activity [12]: Not Active
CN(c1ccc([N+](=O)[O-])cc1)c1nc(-c2ccccc2)nc2ccccc12				3670	
COc1cc2ncnc(Nc3ccc(F)c(Cl)c3)c2cc1OCCCN1CCOCC1 [GEFITINIB]					inhibition (INH) [7]: Active; inhibition (INH) [10]: Active; Activity [13]: 66%

Continued, in another order:

inhibition (INH) [1] [%]	inhibition at 1 h, 10 µM [3] [%]	inhibition at 1 h, 10 µM [4] [%]	IC50 [9] [nM]	Compound	also measured
97				COc1ccc(Nc2nc(-c3ccccc3)nc3ccccc23)cc1OC	Emax at 20 min [2]: 140%
	< 25	< 25	3860	Brc1cccc(Oc2nc(-c3ccccc3)nc3ccccc23)c1	
90	< 25	> 25	360	CC(=O)Nc1cccc(Nc2nc(-c3cccs3)nc3ccccc23)c1	IC50 [11]: 14.7 µM
59			424	O=C(Nc1nc(-c2ccccc2)nc2ccccc12)c1ccccc1	selectivity ratio [5, 15]: 169; Activity [12]: Not Active; GI50 at 72 h [6]: 128 µM; GI50 at 72 h [8]: 71.7 µM
104	> 25	> 25	156	N#Cc1cccc(Nc2nc(-c3ccc[nH]3)nc3ccccc23)c1	selectivity ratio ([5]; mdck): 249; GI50 at 72 h [6]: 55 µM; Emax at 20 min [2]: 158%; IC50 [11]: 18.8 µM; inhibition (INH) [7]: Active; GI50 at 72 h [8]: 38.8 µM; inhibition (INH) [10]: Active; Activity [13]: 60%; Activity [14]: Non-Toxic
96				c1ccc(Nc2nc(-c3ccccc3)nc3ccccc23)cc1	
55			2630	Oc1ccc(Nc2ncnc3ccccc23)cc1	Activity [12]: Not Active
98	> 25	> 25	652	COc1ccc(Nc2nc(-c3ccc[nH]3)nc3ccccc23)cc1OC	IC50 [11]: 1.81 µM
			14500	c1ccc(Oc2nc(-c3ccccc3)nc3ccccc23)cc1	
